Measurements published in ChEMBL document CHEMBL1129597, “2-[2'-(Dimethylamino)ethyl]-1,2-dihydro- 3H-dibenz[de,h]isoquinoline-1,3-diones with substituents at positions 4, 8, 9, 10, and 11. Synthesis, antitumor activity, and quantitative structure-activity relationships” (J Med Chem, 1996).
pIC50: −log10 of the molar value.

Tests used:
[1] = (§1) Percent increase in life span when given at a dose in P388 leukemia cells of mice; format: functional
Procedure, shortened: (§2)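 P388 leukemia in mice, standard NCI protocol: 10^6 leukemia cells given ip; compound given ip in equal doses on days 1, 5 and 9. Highest dose used was 10% below the LD10 for acute toxicity in that mouse species. %ILS = 100 × (treated life span − control life span)/control life span, reported at the highest nontoxic dose.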

[2] = species: Rattus norvegicus; experiment: Cardiotoxicity measured by the ATP/protein ratio compared with untreated controls using neonatal rat heart myocyte assay.; format: functional; parameters: Cardiotoxicity: unit not given here
Procedure, shortened: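 Neonatal rat heart myocytes exposed to drug for 1 h. The ATP/protein ratio was measured versus untreated control myocytes. IC50 is the concentration reducing this ratio to 50% of control.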

[3] = species: Mus musculus; experiment: Percent increase in life span when given at a dose in P388 leukemia cells of mice (Positive control for compounds 15,34 and amonafide); format: functional; procedure, shortened: as §2
[4] = species: Mus musculus; experiment: Percent increase in life span when given at a dose in P388 leukemia cells of mice (Positive control for compound 44); format: functional; procedure, shortened: as §2
[5] = tested on: MCF7; experiment: Antitumor activity against human mammary carcinoma doxorubicin-resistant […] breast cell line.; format: functional, cell-based
[6] = tested on: MCF7; experiment: Antitumor activity against human mammary carcinoma sensitive […] breast cell line.; format: functional, cell-based
[7] = tested on: MCF7; experiment: Antitumor activity against human mammary carcinoma mitoxantrone-resistant […] breast cell line.; format: functional, cell-based
[8] = tested on: WiDr; experiment: Activity against human colon carcinoma sensitive WiDr cell line.; format: functional, cell-based
[9] = species: Mus musculus; experiment: as §1; format: functional; procedure, shortened: as §2
[10] = tested on: A549; experiment: Activity against A549 cancer cell line.; format: functional, cell-based; settings: Homo sapiens
[11] = (§3) The quotient of the IC50 in the myocytes divided by the mean IC50 in the three cell lines; format: functional
Procedure, shortened: (§4)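 Calculated index: the myocyte IC50 divided by the mean IC50 across three tumor lines (sensitive L1210, melanoma UACC375, ovarian OVCAR3).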

[12] = tested on: WiDr; experiment: Activity against human colon carcinoma multi drug resistant (MDR)-WiDr cell line.; format: functional, cell-based
[13] = tested on: L1210; experiment: Antitumor activity against sensitive L1210 murine leukemia cell lines.; format: functional, cell-based; settings: Mus musculus
Procedure, shortened: (§5)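 Murine L1210 leukemia cells, sensitive or MDR subline, in culture. Continuous drug exposure during MTT assay. Five concentrations per analogue, six determinations per concentration. The IC50 was derived.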

[14] = tested on: UACC-375; experiment: Antitumor activity against human melanoma UACC375 cell line.; format: functional, cell-based
Procedure, shortened: (§6)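 Cultured human tumor cells (melanoma UACC375, ovarian OVCAR3) under continuous drug exposure. Growth was read by sulforhodamine or MTT assay. Five concentrations per analogue, six determinations per concentration. IC50 values were derived from these.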

[15] = tested on: MCF7; experiment: Compound was tested for antitumor activityHuman mammary carcinoma Doxorubicin resistant […] breast cell line.; format: functional, cell-based; settings: Homo sapiens
[16] = tested on: L1210; experiment: Compound was tested for antitumor activity against Murine leukemia cell line (L1210).; format: functional, cell-based; settings: Mus musculus; procedure, shortened: as §5
[17] = tested on: OVCAR-3; experiment: Antitumor activity against human ovarian OVCAR-3 cell lines.; format: functional, cell-based; procedure, shortened: as §6
[18] = tested on: L1210; experiment: Antitumor activity against murine leukemia L1210 cell line.; format: functional, cell-based; settings: Mus musculus; procedure, shortened: as §5
[19] = as §3; format: ADME, cell-based; settings: myocytes versus three cell lines; read-out: Toxicity ratio; procedure, shortened: as §4
[20] = tested on: WiDr; experiment: Compound was tested for antitumor activity against The compound tested for activity against Human colon carcinoma sensitive WiDr cell line.; format: functional, cell-based
[21] = tested on: WiDr (Homo sapiens); experiment: Compound was tested for antitumor activity against The compound tested for activity against Human colon carcinoma sensitive WiDr cell line.
[22] = tested on: OVCAR-3; experiment: Compound was tested for antitumor activity against. Human ovarian (OVCAR-3) cell lines.; format: functional, cell-based
[23] = tested on: WiDr; experiment: Compound was tested for antitumor activity against The compound tested for activity against Human colon carcinoma, Multi Drug resistant(MDR) WiDr - cell line.; format: functional, cell-based
[24] = tested on: MCF7; experiment: Compound was tested for antitumor activity against Human mammary carcinoma Doxorubicin resistant […] breast cell line.; format: functional, cell-based
[25] = tested on: WiDr; experiment: The compound tested for activity againstHuman colon carcinoma sensitive WiDr cell line.; format: functional, cell-based; settings: Homo sapiens
[26] = tested on: MCF7; experiment: Compound was tested for antitumor activity against Human mammary carcinoma sensitive cell line ([…] breast).; format: functional, cell-based
[27] = tested on: L1210; experiment: Compound was tested for antitumor activity against l. Sensitive leukemia cell lines (L1210).; format: functional, cell-based; settings: Mus musculus; procedure, shortened: as §5

Compound	pIC50 [5]	pIC50 [6]	pIC50 [8]	pIC50 [10]	pIC50 [12]	pIC50 [13]	pIC50 [14]	pIC50 [17]	pIC50 [18]	pIC50 [2]	pIC50 [7]	Toxicity ratio [11]	also measured
CC(=O)Nc1cccc2c3c4c(cccc4cc12)C(=O)N(CCN(C)C)C3=O													ILS [1]: 109%
COc1cccc2c1C(=O)c1c(O)c3c(c(O)c1C2=O)C[C@@](O)(C(=O)CO)C[C@@H]3O[C@H]1C[C@H](N)[C@H](O)[C@H](C)O1 [DOXORUBICIN]										4.99			ILS [3]: 113%; ILS [4]: 72%
CN(C)CCN1C(=O)c2cccc3cc4ccc(NC(=O)C(C)(C)C)cc4c(c23)C1=O													ILS [1]: 105%
CN(C)CCN1C(=O)c2cccc3cc(N)cc(c23)C1=O [AMONAFIDE]	5.74	5.96	5.96	5.96	5.66					4.32	5.92	30	ILS [9]: 88%
O=C1c2c(O)ccc(O)c2C(=O)c2c(NCCNCCO)ccc(NCCNCCO)c21 [MITOXANTRONE]										5.11		368	ILS [9]: 200%
CN(C)CCN1C(=O)c2cccc3cc4ccccc4c(c23)C1=O [AZONAFIDE]										5.70		44	ILS [9]: 79%
COc1ccc2cc3cccc4c3c(c2c1)C(=O)N(CCN(C)C)C4=O	7.28	7.42	7.40	7.51	7.21	7.68	7.28	7.11	7.28	5.04	7.39	182	

More lines, main results first:

pIC50 [5]	pIC50 [6]	pIC50 [8]	pIC50 [10]	pIC50 [12]	pIC50 [13]	pIC50 [14]	pIC50 [17]	pIC50 [18]	Compound	pIC50 [2]	pIC50 [7]	Toxicity ratio [11]	also measured
	5.92	5.65	6.09	5.33	5.17	5.12	5.26		CN(C)CCN1C(=O)c2c(O)ccc3cc4ccccc4c(c23)C1=O	< 3.87	5.82	>20	pIC50 [15]: 5.55; pIC50 [16]: 4.83
7.10	7.22	7.70	7.66	6.96		7.11	7.41	7.74	CN(C)CCN1C(=O)c2cccc3cc4c(Cl)cccc4c(c23)C1=O	5.99	7.72		selectivity ratio [19]: 22.8
7.00	7.49		7.21	6.92	7.60	7.11	7.11	7.30	CCOc1ccc2cc3cccc4c3c(c2c1)C(=O)N(CCN(C)C)C4=O	4.95	7.82	188	pIC50 [20]: 7.00
	7.30		7.92		8.00	6.48			CN(C)CCN1C(=O)c2c(Cl)ccc3cc4ccccc4c(c23)C1=O	6.05	7.22	5.2	pIC50 [21]: 7.05; pIC50 [22]: 6.74; pIC50 [23]: 6.72; pIC50 [24]: 7.07; pIC50 [16]: 7.82
6.92	7.14	7.19	7.57	6.89	7.27	6.79	6.27	7.27	COc1ccc2c3c4c(cccc4cc2c1)C(=O)N(CCN(C)C)C3=O		7.02	<10.3	Cardiotoxicity [2]: < 2600
7.46	8.24	7.77	8.77	6.62	6.72	5.92	5.67	6.27	CN(C)CCN1C(=O)c2cccc3cc4ccc(O)cc4c(c23)C1=O	< 4.57	7.77	>23	
			7.47	6.92	7.27	6.75	6.91		Cc1ccc2cc3ccccc3c3c2c1C(=O)N(CCN(C)C)C3=O	5.87	6.85	12	pIC50 [25]: 7.22; pIC50 [26]: 6.41; pIC50 [24]: 6.48; pIC50 [16]: 7.17
7.70	7.89	7.77	8.15	7.70		8.40	7.66	8.17	CN(C)CCN1C(=O)c2cccc3cc4cc(O)ccc4c(c23)C1=O	6.39	7.77	40.4	pIC50 [27]: 8.27
7.30	7.31	7.29	7.51	7.19	8.24	7.36	6.99	7.84	CNCCN1C(=O)c2cccc3cc4ccc(Cl)cc4c(c23)C1=O	5.84	7.38	28	
